Measured values reported in ChEMBL document CHEMBL3297702, “Improving photodynamic inactivation of bacteria in dentistry: highly effective and fast killing of oral key pathogens with novel tooth-colored type-II photosensitizers” (J Med Chem, 2014).

Key:
[1] = Induction of singlet oxygen generation measured over 20 mins by luminescence assay; assay type: physicochemical
[2] = Photobleaching of the compound irradiated with laser energy at 405 nm for 5 mins; assay type: physicochemical; parameters: dose or concentration left out as unconfirmed
[3] = Octanol-water partition coefficient, log P of the compound at 1 x 10^-4 mol at room temperature after 10 mins by UV/vis spectroscopic analysis; assay type: physicochemical
[4] = Stability of the compound in basic medium at 60 uM at pH > 9 after 5 to 30 mins by UV-vis spectra analysis; assay type: physicochemical
How it was run: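 UV-Vis absorption spectra recorded in buffer solutions at different pH values after 5 and 30 min incubation.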

Enterococcus faecalis [5] = experiment: Photodynamic inactivation of Enterococcus faecalis ATCC 29212 assessed as reduction of log10 CFU at 1 uM incubated prior to irradiation with 25 j/cm'2 for 20 secs measured after 24 hrs by agar plating method (reference value: <1 no unit); assay type: functional
How it was run: (§1)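 E. faecalis ATCC 29212, aerobic overnight BHI culture at 37 °C, was harvested at stationary phase and suspended in PBS at 10^7–10^8 bacteria/mL. It was mixed 1:1 with PS to 0–250 µM final, held 10 s, then illuminated (1260 ± 50 mW/cm2) or kept dark. Dilutions were plated on Mueller-Hinton agar, aerobic 37 °C 24 h, CFU counted. Medians of three independent triplicate experiments, referred to untreated controls.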

Enterococcus faecalis [6] = experiment: Photodynamic inactivation of Enterococcus faecalis ATCC 29212 assessed as reduction of log10 CFU at 1 uM incubated prior to irradiation with 150 j/cm'2 for 120 secs measured after 24 hrs by agar plating method (reference value: <1 no unit); assay type: functional; how it was run: as §1
Enterococcus faecalis [7] = experiment: Photodynamic inactivation of Enterococcus faecalis ATCC 29212 assessed as reduction of log10 CFU at 1 uM incubated prior to irradiation with 50 j/cm'2 for 40 secs measured after 24 hrs by agar plating method (reference value: <1 no unit); assay type: functional; how it was run: as §1
Enterococcus faecalis [8] = experiment: Photodynamic inactivation of Enterococcus faecalis ATCC 29212 assessed as reduction of log10 CFU at 5 uM incubated prior to irradiation with 25 j/cm'2 for 20 secs measured after 24 hrs by agar plating method (reference value: <1 no unit); assay type: functional; how it was run: as §1
Enterococcus faecalis [9] = experiment: Photodynamic inactivation of Enterococcus faecalis ATCC 29212 assessed as reduction of log10 CFU at 5 uM incubated prior to irradiation with 50 j/cm'2 for 40 secs measured after 24 hrs by agar plating method (reference value: <1 no unit); assay type: functional; how it was run: as §1
Enterococcus faecalis [10] = experiment: Photodynamic inactivation of Enterococcus faecalis ATCC 29212 assessed as reduction of log10 CFU at 5 uM incubated prior to irradiation with 150 j/cm'2 for 120 secs measured after 24 hrs by agar plating method (reference value: <1 no unit); assay type: functional; how it was run: as §1
Enterococcus faecalis [11] = experiment: Photodynamic inactivation of Enterococcus faecalis ATCC 29212 assessed as reduction of log10 CFU at 10 uM incubated prior to irradiation with 25 j/cm'2 for 20 secs measured after 24 hrs by agar plating method (reference value: <1 no unit); assay type: functional; how it was run: as §1
Enterococcus faecalis [12] = experiment: Photodynamic inactivation of Enterococcus faecalis ATCC 29212 assessed as reduction of log10 CFU at 10 uM incubated prior to irradiation with 50 j/cm'2 for 40 secs measured after 24 hrs by agar plating method (reference value: <1 no unit); assay type: functional; how it was run: as §1
Enterococcus faecalis [13] = experiment: Photodynamic inactivation of Enterococcus faecalis ATCC 29212 assessed as reduction of log10 CFU at 10 uM incubated prior to irradiation with 150 j/cm'2 for 120 secs measured after 24 hrs by agar plating method (reference value: <1 no unit); assay type: functional; how it was run: as §1
Enterococcus faecalis [14] = experiment: Photodynamic inactivation of Enterococcus faecalis ATCC 29212 assessed as reduction of log10 CFU at 100 uM incubated prior to irradiation with 25 j/cm'2 for 20 secs measured after 24 hrs by agar plating method (reference value: <1 no unit); assay type: functional; how it was run: as §1
Enterococcus faecalis [15] = experiment: Photodynamic inactivation of Enterococcus faecalis ATCC 29212 assessed as reduction of log10 CFU at 100 uM incubated prior to irradiation with 50 j/cm'2 for 40 secs measured after 24 hrs by agar plating method (reference value: <1 no unit); assay type: functional; how it was run: as §1
Enterococcus faecalis [16] = experiment: Photodynamic inactivation of Enterococcus faecalis ATCC 29212 assessed as reduction of log10 CFU at 100 uM incubated prior to irradiation with 150 j/cm'2 for 120 secs measured after 24 hrs by agar plating method (reference value: <1 no unit); assay type: functional; how it was run: as §1
Streptococcus mutans [17] = experiment: Photodynamic inactivation of Streptococcus mutans ATCC 25175 assessed as reduction of log10 CFU at 1 uM incubated prior to irradiation with 25 j/cm'2 for 20 secs measured after 48 hrs by agar plating method (reference value: <1 no unit); assay type: functional
Streptococcus mutans [18] = experiment: Photodynamic inactivation of Streptococcus mutans ATCC 25175 assessed as reduction of log10 CFU at 1 uM incubated prior to irradiation with 50 j/cm'2 for 40 secs measured after 48 hrs by agar plating method (reference value: <1 no unit); assay type: functional
Streptococcus mutans [19] = experiment: Photodynamic inactivation of Streptococcus mutans ATCC 25175 assessed as reduction of log10 CFU at 100 uM incubated prior to irradiation with 50 j/cm'2 for 40 secs measured after 48 hrs by agar plating method (reference value: <1 no unit); assay type: functional
Actinomyces naeslundii [20] = experiment: Photodynamic inactivation of Actinomyces naeslundii T14V assessed as reduction of log10 CFU at 100 uM incubated prior to irradiation with 25 j/cm'2 for 20 secs measured after 48 hrs by agar plating method (reference value: <1 no unit); assay type: functional
How it was run: (§2)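 A. naeslundii T14V grown overnight at 37 °C, shaken, aerobically in BHI broth. Harvested at stationary phase, resuspended in PBS to 10^7–10^8 bacteria/mL (OD600). Mixed 1:1 with PS (final 0–250 µM) or water, 10 s incubation, then blue photopolymerizer light (1260 ± 50 mW/cm2) or dark. Tenfold dilutions plated on blood agar, aerobic 37 °C 48 h, CFU counted; medians of three independent experiments in triplicate.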

Actinomyces naeslundii [21] = experiment: Photodynamic inactivation of Actinomyces naeslundii T14V assessed as reduction of log10 CFU at 100 uM incubated prior to irradiation with 50 j/cm'2 for 40 secs measured after 48 hrs by agar plating method (reference value: <1 no unit); assay type: functional; how it was run: as §2
[22] = tested on: Aggregatibacter actinomycetemcomitans; experiment: Photodynamic inactivation of Aggregatibacter actinomycetemcomitans ATCC 43718 assessed as reduction of log10 CFU at 100 uM incubated prior to irradiation with 25 j/cm'2 for 20 secs measured after 48 hrs by agar plating method relative to control; assay type: functional, Y4
How it was run: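 A. actinomycetemcomitans ATCC 43718 cultured overnight in BHI broth under anaerobic conditions, 37 °C with shaking. Stationary-phase cells were spun down, taken up in PBS to 10^7–10^8/mL, and combined 1:1 with PS (final 0–250 µM) or water. After 10 s they were irradiated at 1260 ± 50 mW/cm2 or kept dark. Serial dilutions went onto BHI agar, incubated anaerobically at 37 °C for 48 h, and CFU were scored. Results are medians from 3 experiments × triplicate versus untreated controls.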

O=C1C(C[n+]2ccccc2)=Cc2cccc3cccc1c23.[Cl-]
Activity [1]: Active | Stability [2]: Unstable | logP at 10 min [3]: -1.3 | Stability [4]: Unstable | log10cfu (Enterococcus faecalis [5]): <1 | log10cfu (Enterococcus faecalis [6]): <3 | log10cfu (Enterococcus faecalis [7]): <1 | log10cfu (Enterococcus faecalis [8]): <1 | log10cfu (Enterococcus faecalis [9]): <3 | log10cfu (Enterococcus faecalis [10]): >6 | log10cfu (Enterococcus faecalis [11]): <3 | log10cfu (Enterococcus faecalis [12]): >6 | log10cfu (Enterococcus faecalis [13]): >6 | log10cfu (Enterococcus faecalis [14]): >6 | log10cfu (Enterococcus faecalis [15]): >6 | log10cfu (Enterococcus faecalis [16]): >6 | log10cfu (Streptococcus mutans [17]): <1 | log10cfu (Streptococcus mutans [18]): <1 | log10cfu (Streptococcus mutans [19]): >6 | log10cfu (Actinomyces naeslundii [20]): > 5 | log10cfu (Actinomyces naeslundii [21]): > 5 | log10cfu [22]: >6

C[N+](C)(CCO)CC1=Cc2cccc3cccc(c23)C1=O.[Cl-]
Activity [1]: Active | Stability [2]: Unstable | logP at 10 min [3]: -1.3 | log10cfu (Enterococcus faecalis [5]): <1 | log10cfu (Enterococcus faecalis [6]): <1 | log10cfu (Enterococcus faecalis [7]): <1 | log10cfu (Enterococcus faecalis [8]): <1 | log10cfu (Enterococcus faecalis [9]): <1 | log10cfu (Enterococcus faecalis [10]): <3 | log10cfu (Enterococcus faecalis [11]): <3 | log10cfu (Enterococcus faecalis [12]): <3 | log10cfu (Enterococcus faecalis [13]): >6 | log10cfu (Enterococcus faecalis [14]): >6 | log10cfu (Enterococcus faecalis [15]): >6 | log10cfu (Enterococcus faecalis [16]): >6 | log10cfu (Streptococcus mutans [17]): <1 | log10cfu (Streptococcus mutans [18]): <1 | log10cfu (Streptococcus mutans [19]): >6 | log10cfu (Actinomyces naeslundii [20]): > 5 | log10cfu (Actinomyces naeslundii [21]): > 5 | log10cfu [22]: > 3

C[N+](C)(C)CC1=Cc2cccc3cccc(c23)C1=O.[Cl-]
Activity [1]: Active | Stability [2]: Unstable | logP at 10 min [3]: -1.4 | Stability [4]: Unstable | log10cfu (Enterococcus faecalis [5]): <1 | log10cfu (Enterococcus faecalis [6]): <3 | log10cfu (Enterococcus faecalis [7]): <1 | log10cfu (Enterococcus faecalis [8]): <1 | log10cfu (Enterococcus faecalis [9]): <3 | log10cfu (Enterococcus faecalis [10]): >6 | log10cfu (Enterococcus faecalis [11]): <1 | log10cfu (Enterococcus faecalis [12]): <3 | log10cfu (Enterococcus faecalis [13]): >6 | log10cfu (Enterococcus faecalis [14]): >6 | log10cfu (Enterococcus faecalis [15]): >6 | log10cfu (Enterococcus faecalis [16]): >6
